Test results reported in ChEMBL document CHEMBL3259624, “Netamines H-N, tricyclic alkaloids from the marine sponge Biemna laboutei and their antimalarial activity” (J Nat Prod, 2014).
pIC50: −log10 of the molar value. The source made the active and inactive calls. No cut-off for these calls is given here.

Columns and labels:
[1] = tested on: KB; assay: Cytotoxicity against human KB cells at 1 uM after 72 hrs; type: functional, cell-based
Procedure, shortened: (§1)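 KB cells exposed to compounds for 72 h, with DMSO-only cells as control. Proliferation was read with CellTiter 96 Aqueous One reagent and expressed as % inhibition of proliferation relative to the DMSO control, as mean ± SE of triplicate.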

[2] = tested on: Plasmodium falciparum; assay: Antiplasmodial activity against Plasmodium falciparum by LDH assay; type: functional, organism-based
[3] = tested on: KB; assay: Cytotoxicity against human KB cells after 72 hrs; type: functional, cell-based; procedure, shortened: as §1

pIC50 [2]	Compound	Activity [1]	pIC50 [3]
	CCCC[C@@H]1c2nc(N)nc3c2[C@@H](CC3)C[C@H]1CCC	inactive	
	CCCCCCC1=C2N=C(N)N[C@H]3CC[C@@H](C[C@H]1CCC)[C@@H]23	inactive	
5.62	CCC[C@@H]1C[C@@H]2CC[C@@H]3NC(N)=NC(=C1CC)[C@H]23 (relative stereo)	inactive	
	CCC/C=C\C[C@H]1c2nc(N)nc3c2[C@@H](CC3)C[C@H]1CCC	inactive	
	CCC/C=C\C[C@@H]1c2nc(N)nc3c2[C@@H](CC3)C[C@H]1CCC (relative stereo)	inactive	
	CCC/C=C\CC1=C2N=C(N)N[C@H]3CC[C@@H](C[C@H]1C)[C@@H]23 (relative stereo)		6.00
	CCC/C=C\C[C@@H]1c2nc(N)nc3c2[C@@H](CC3)C[C@H]1C	inactive	
	CC/C=C/C1=C2N=C(N)N[C@H]3CC[C@@H](C[C@@H]1C)[C@@H]23	inactive	
4.68	CCC/C=C\C[C@H]1c2nc(N)nc3c2[C@@H](CC3)C[C@H]1C	inactive	
